# Reference: publication PMC4764508 (Journal of the American Chemical Society, 2015)
# Like-named read-outs stand apart in the source and are kept apart here.
# Legend:
# [1] = format: physicochemical; conditions: from Kcomp determined using CDTA challenge
# Procedure, shortened: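 The conditional stability constant at pH 7.4 came from direct competition of the Mn complex with CDTA, with species monitored by LC-MS. The effective constant was derived from the competition constant Kcomp. pMn was calculated as -log[free Mn] with [M] = [L] = 10 μM.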
# [2] = Dynamic MRI clearance kinetics in mice; format: in vivo, balb/C mouse; conditions: 60 μmol/kg i.v., monoexponential fit of nSNR vs time
# [3] = Protein bound fraction by ultra-filtration; format: in vitro ADME, bovine; conditions: 150-300 μM solution
# T1 relaxivity = format: physicochemical; conditions: for Relaxivity r1 in pH 7.4 buffer: pH 7.4 Tris buffer
# [4] = Mn tissue content by ICP-MS 24h after injection in mice; format: in vivo, mouse
# Procedure, shortened: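 Mice (N=4) received test compound i.v. at 60 μmol/kg. Tissue Mn was measured by ICP-MS at 24 h and compared with endogenous Mn in naive mice (N=4). Results were expressed as nmol/g and as %ID/g. Elevation above baseline was tested at P<0.05.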
# [5] = format: physicochemical; conditions: 1 mM complex, 25 mM Zn2+, 50 mM pH 6.0 MES buffer, 37 °C, 1.4T
# [6] = target: bovine serum albumin (BSA) (Bos taurus, UniProt P02769); assay: Protein bound fraction by ultra-filtration; format: in vitro ADME; conditions: 150-300 μM solution
# [7] = Variable temperature 17O NMR: hydration state and water exchange; format: physicochemical; conditions: for ΔH^≠: water exchange; for kex^310: water exchange rate at 310 K
# Procedure, shortened: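 Transverse relaxivity of H217O was measured with the Mn complex present across a range of temperatures. The data were fitted to derive water exchange parameters, including kex at 310 K and ΔH, and the Mn-17O hyperfine coupling constant.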
# [8] = Mn2+ thermodynamic stability constants by pH-potentiometry; format: physicochemical
# Procedure, shortened: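 The ligand was titrated by pH-potentiometry in the presence of 1 equiv MnCl2 at 25 °C and I = 0.15 M NaCl. KML = [ML]/([M][L]) and KHML = [HML]/([ML][H]). Effective formation constants were derived at pH 7.4. pMn is -log[free Mn] when [M] = [L] = 10 μM.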
# [9] = cited from earlier work
# [10] = system: carotid artery thrombus (fibrin); assay: MR imaging of carotid artery thrombosis in a rat model, 1.5T; format: in vivo
# Procedure, shortened: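 In a rat carotid artery thrombosis model, 3D T1-weighted gradient-echo MRI with arterial inflow suppression was run at 1.5T. Scans were taken before and immediately after injection of 10 μmol/kg probe (40 μmol/kg metal) and repeated over 1 h; N=4 per probe. Thrombus-to-muscle and contralateral vessel-to-muscle CNR were followed over time. Thrombosis was confirmed by H&E histology. Error bars are SEM.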
# [11] = Mn blood pharmacokinetics and plasma speciation in rats; conditions: rat, HPLC-ICP-MS
# [12] = Biodistribution in rats by ICP-MS; conditions: rat, in vivo
# in vivo = conditions: rat
# [13] = rat, in vivo
# [14] = rat, plateau by 35 minutes post injection
# bovine serum albumin (BSA), sequence (P02769 25-607): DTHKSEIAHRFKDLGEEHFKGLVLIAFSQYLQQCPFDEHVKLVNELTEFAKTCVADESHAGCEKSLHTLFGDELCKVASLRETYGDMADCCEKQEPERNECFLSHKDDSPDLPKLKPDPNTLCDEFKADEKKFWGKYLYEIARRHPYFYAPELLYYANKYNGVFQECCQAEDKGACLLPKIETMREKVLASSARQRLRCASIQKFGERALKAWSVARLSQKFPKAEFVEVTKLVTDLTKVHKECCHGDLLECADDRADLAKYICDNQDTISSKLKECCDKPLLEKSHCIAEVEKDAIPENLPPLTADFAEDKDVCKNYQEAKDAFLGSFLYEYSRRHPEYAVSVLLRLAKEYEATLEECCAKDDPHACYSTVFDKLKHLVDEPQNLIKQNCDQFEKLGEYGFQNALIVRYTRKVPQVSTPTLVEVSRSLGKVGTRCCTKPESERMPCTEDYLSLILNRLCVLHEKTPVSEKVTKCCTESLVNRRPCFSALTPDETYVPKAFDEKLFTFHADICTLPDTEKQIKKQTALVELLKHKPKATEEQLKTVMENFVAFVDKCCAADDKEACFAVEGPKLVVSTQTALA
smiles,measurement,setting,value
O.O=C([O-])CN(CC(=O)[O-])C1CCCCC1N(CC(=O)[O-])Cc1ccccn1.[Mn+2] (stereo not shown) [[Mn(PyC3A)(H2O)]^-],logKpH 7.4 (effective formation constant at pH 7.4),[1],11.40
same,Blood clearance t1/2,[2],7.8 ± 3.0 min
same,Fraction protein bound in plasma,[3],1-5%
same,Relaxivity r1 in 4.5% w/v BSA solution,"T1 relaxivity; 1.4 T, 37 °C, per Mn",3.4 mM⁻¹ s⁻¹
same,Relaxivity r1 in bovine blood plasma,"T1 relaxivity; 1.4 T, 37 °C, per Mn",3.8 mM⁻¹ s⁻¹
same,Relaxivity r1 in pH 7.4 buffer,"T1 relaxivity; 1.4 T, 37 °C, per Mn",2.1 mM^-1s^-1
same,Elimination by 24h,[4],> 99%
same,Injected dose remaining in the body at 24 hours,[4],less than 1%
same,Mn levels in all other tissues at 24h vs naïve mice,"[4]; 60 μmol/kg i.v., ICP-MS",not elevated above endogenous basal levels
same,Mn remaining in liver and kidneys at 24h,"[4]; 60 μmol/kg i.v., ICP-MS",< 0.05 %ID/g
same,Pseudo-first order rate constant of transmetallation,[5],6.76±0.03 × 10^-4 s^-1
same,Fraction protein bound in 4.5% w/v BSA solution,[6],1-5%
same,Hydration state (q),[7],1
same,Mn-17O hyperfine coupling constant AO/ħ,[7],2.87±0.080 ×10^7 rad/s
same,ΔH^≠,[7],8.89 kcal/mol
same,kex^310,[7],1.0±0.02 ×10^8 s^-1
same,logKML,"[8]; Mn(II) complex, pH-potentiometry, 25 °C, I = 0.15 M NaCl",14.14
same,logKpH 7.4 (effective formation constant at pH 7.4),"[8]; from potentiometric titration, 25 °C, 0.15 M NaCl",11.34
same,Stability relative to [Mn(DPDP)]^3- at pH 7.4,[8]; pH 7.4,> 10^5 times
"O=C(O)CN(CC(=O)O)C1CCCCC1N(CC(=O)O)Cc1ccccn1 (stereo not drawn) [PyC3A, N-picolyl-N,N′,N′-trans-1,2-cyclohexylenediaminetriacetate]",pH by which complexation is complete,"[8]; 1 mM each Mn2+ and PyC3A, 0.15M NaCl, 25 °C",4.5
O=C([O-])CN1CCN(CC(=O)[O-])CCN(CC(=O)[O-])CCN(CC(=O)[O-])CC1.[Gd+3] [Gd-DOTA],Relaxivity in plasma,[9],3.6 mM⁻¹ s⁻¹
O=C([O-])CN(CCN(CC(=O)[O-])CC(=O)[O-])CCN(CC(=O)[O-])CC(=O)[O-].[Gd+3] [[Gd(DTPA)(H2O)]^2-],Relaxivity in plasma,[9],4.1 mM⁻¹ s⁻¹
same,Pseudo-first order rate constant of transmetallation,[5],1.41±0.31 × 10^-2 s^-1
CC[C@H](C)[C@H](NC(=O)[C@H](Cc1ccc(O)cc1)NC(=O)[C@@H]1CSSC[C@H](NC(=O)[C@@H](CCC(=O)O)NC(=O)[C@H](Cc2ccc(O)cc2)NC(=O)[C@H](CNC(=O)c2ccc(CN(CC(=O)O)C3CCCCC3N(CC(=O)O)CC(=O)O)nc2)NC(=O)c2ccc(CN(CC(=O)O)C3CCCCC3N(CC(=O)O)CC(=O)O)nc2)C(=O)N2C[C@H](O)C[C@H]2C(=O)N[C@@H](Cc2ccc(O)c(Cl)c2)C(=O)NCC(=O)N[C@@H](CC(C)C)C(=O)N1)C(=O)N[C@@H](CCC(N)=O)C(=O)NCc1ccc(CNC(=O)[C@H](CNC(=O)c2ccc(CN(CC(=O)O)C3CCCCC3N(CC(=O)O)CC(=O)O)nc2)NC(=O)c2ccc(CN(CC(=O)O)C3CCCCC3N(CC(=O)O)CC(=O)O)nc2)cc1 (stereo partly shown) [Mn-FBP],Thrombus enhancement compared with EP-2104R,[10]; rat model of arterial thrombosis,equivalent thrombus enhancement
same,Increase of thrombus-to-muscle CNR post injection,"[10]; rat, 10 μmol/kg probe",more than 5 fold
same,"Peak CNR vs. muscle, contralateral vessel",[10]; [14],5.6±1.5
same,"Peak CNR vs. muscle, thrombus",[10]; [14],32.9±4.0
same,Mn dechelation in blood plasma (Mn speciation),[11],no evidence of Mn dechelation
same,Molecular relaxivity relative to per Mn values,T1 relaxivity,4 fold
same,Relaxivity in human fibrinogen solution compared with buffer,"T1 relaxivity; 1.4 T, 37 °C",unchanged
same,Relaxivity r1 in 4.5% w/v BSA solution,"T1 relaxivity; 1.4 T, 37 °C, per Mn",11.4 mM⁻¹ s⁻¹
same,Relaxivity r1 in bovine blood plasma,"T1 relaxivity; 1.4 T, 37 °C, per Mn",10.7 mM⁻¹ s⁻¹
same,Relaxivity r1 in human fibrin gel,"T1 relaxivity; fibrinogen converted to fibrin gel, 1.4 T, 37 °C, per Mn",13.5 mM⁻¹ s⁻¹
same,Increase in relaxivity in the presence of fibrin,T1 relaxivity; human fibrin gel vs buffer,60%
same,Relaxivity r1 in pH 7.4 buffer,"T1 relaxivity; 1.4 T, 37 °C, per Mn",8.5 mM^-1s^-1
same,Per Mn relaxivity relative to [Mn(PyC3A)(H2O)]^-,T1 relaxivity; pH 7.4 buffer,4 fold
same,Eliminated after 24 hr,[12],> 99%
same,Mn in muscle at 24h,[12],0.02±0.02% of the injected dose per gram tissue
same,Hydration state (q),[7],1
same,Mn-17O hyperfine coupling constant AO/ħ,[7],2.82±0.040 ×10^7 rad/s
same,Water exchange rate kex,[7]; 37 °C,1.1e+08 s⁻¹
same,ΔH^≠,[7],9.49 kcal/mol
same,kex^310,[7],1.1±0.04 ×10^8 s^-1
same,half-life,in vivo,23.5 ± 13.4 min
same,Total Mn blood clearance t1/2,[13],22.6 ± 6.8 min
O.O=C([O-])CN(CC(=O)[O-])C1CCCCC1N(CC(=O)[O-])CC(=O)[O-].[Mn+2] (stereo not shown) [[Mn(CDTA)(H2O)]^2-],Pseudo-first order rate constant of transmetallation,[5],1.10±0.01 × 10^-3 s^-1
